Test results: ChEMBL document CHEMBL2046325, “Synthesis and SAR-study for novel arylpiperazine derivatives of 5-arylidenehydantoin with α₁-adrenoceptor antagonistic properties” (Bioorg Med Chem, 2012)

How the values were obtained:
[1] = target: T1, Adrenergic receptor alpha-1 (Rattus norvegicus, UniProt P15823+P23944+P43140); experiment: Displacement of [3H]prazosin from alpha1 adrenoceptor in rat cerebral cortex after 30 mins by beta scintillation counting; assay type: tissue-based
T1 sequence (P15823 whole entry): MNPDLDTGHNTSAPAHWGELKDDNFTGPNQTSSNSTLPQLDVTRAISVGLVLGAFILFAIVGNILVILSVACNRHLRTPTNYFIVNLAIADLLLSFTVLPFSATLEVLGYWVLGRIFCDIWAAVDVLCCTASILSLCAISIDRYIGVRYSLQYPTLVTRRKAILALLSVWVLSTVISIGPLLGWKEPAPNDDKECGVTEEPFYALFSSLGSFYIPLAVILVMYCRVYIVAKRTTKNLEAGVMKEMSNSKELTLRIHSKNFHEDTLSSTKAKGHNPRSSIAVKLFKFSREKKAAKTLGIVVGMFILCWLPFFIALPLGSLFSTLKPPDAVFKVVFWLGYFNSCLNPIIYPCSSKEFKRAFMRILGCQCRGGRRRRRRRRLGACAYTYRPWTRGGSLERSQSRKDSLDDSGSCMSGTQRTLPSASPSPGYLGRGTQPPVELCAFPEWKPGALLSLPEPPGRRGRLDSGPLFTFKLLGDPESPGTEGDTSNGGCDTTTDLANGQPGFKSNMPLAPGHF
T1 sequence (P23944 whole entry): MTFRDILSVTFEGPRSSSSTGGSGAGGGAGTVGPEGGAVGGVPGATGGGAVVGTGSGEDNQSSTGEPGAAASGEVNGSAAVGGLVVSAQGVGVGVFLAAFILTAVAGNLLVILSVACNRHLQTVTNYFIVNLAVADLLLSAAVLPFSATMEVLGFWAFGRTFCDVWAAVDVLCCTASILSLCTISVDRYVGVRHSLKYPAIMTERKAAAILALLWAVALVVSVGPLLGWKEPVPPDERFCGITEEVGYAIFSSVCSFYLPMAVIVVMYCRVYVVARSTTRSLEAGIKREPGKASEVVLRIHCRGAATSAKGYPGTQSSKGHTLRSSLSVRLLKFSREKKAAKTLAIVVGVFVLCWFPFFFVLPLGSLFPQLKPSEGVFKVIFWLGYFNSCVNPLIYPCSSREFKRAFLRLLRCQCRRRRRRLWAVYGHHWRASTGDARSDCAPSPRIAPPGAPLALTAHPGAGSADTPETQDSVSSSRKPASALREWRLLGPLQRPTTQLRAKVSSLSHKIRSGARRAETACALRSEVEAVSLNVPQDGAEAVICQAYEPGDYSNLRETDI
T1 sequence (P43140 whole entry): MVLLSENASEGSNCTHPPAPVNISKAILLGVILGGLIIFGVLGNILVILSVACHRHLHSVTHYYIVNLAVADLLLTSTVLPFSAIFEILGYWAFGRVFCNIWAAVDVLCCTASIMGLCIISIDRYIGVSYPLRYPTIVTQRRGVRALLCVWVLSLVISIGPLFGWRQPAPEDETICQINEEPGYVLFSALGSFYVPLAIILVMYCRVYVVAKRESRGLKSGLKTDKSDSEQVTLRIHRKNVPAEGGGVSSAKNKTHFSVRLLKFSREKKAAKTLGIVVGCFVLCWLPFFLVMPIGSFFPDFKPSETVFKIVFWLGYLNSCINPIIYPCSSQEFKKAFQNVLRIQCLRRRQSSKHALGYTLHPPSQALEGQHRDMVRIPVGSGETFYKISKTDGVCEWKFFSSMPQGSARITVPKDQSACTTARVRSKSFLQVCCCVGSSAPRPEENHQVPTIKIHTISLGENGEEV
Summary of the method: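 Rat cerebral cortex homogenized in 50 mM Tris-HCl, pH 7.6, centrifuged twice at 20000 × g and resuspended at 10 mg wet weight/ml. Tissue incubated with [3H]-prazosin (19.5 Ci/mmol) and test compound for 30 min at 25 °C. Samples filtered on GF/B and counted by scintillation; three-parameter logistic fit of percent binding.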

[2] = target: Adrenergic receptor alpha-1 (Rattus norvegicus) (UniProt P15823+P23944+P43140); experiment: Antagonist activity at alpha1 adrenoceptor in Wistar rat denuded thoracic aorta rings assessed as inhibition of phenylephrine-induced contraction after 20 mins; assay type: functional, tissue-based
Summary of the method: (§1)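 Male Wistar rats (200-350 g) anaesthetised with thiopental sodium (75 mg/kg ip). Endothelium-denuded thoracic aortic rings, about 4 mm, held in Krebs-Henseleit at 37 °C, pH 7.4, gassed O2/CO2 19:1. Cumulative phenylephrine curves run over 3×10⁻⁹–3×10⁻⁶ M, before and after 20 min with one antagonist concentration per ring (3–4 levels), 60 min recovery between curves. Schild pA2 used if slope is unity, otherwise pKB; ≥5 experiments.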

[3] = target: T1, Adrenergic receptor alpha-1; experiment: Competitive antagonist activity at alpha1 adrenoceptor in Wistar rat denuded thoracic aorta rings assessed as inhibition of phenylephrine-induced contractions after 20 mins; assay type: functional, tissue-based; summary of the method: as §1

For `COc1ccccc1N1CCN(CC(O)CN2C(=O)N/C(=C\c3ccccc3)C2=O)CC1.Cl` (racemic), the Ki [1] was 285.9 nM.

In the case of `CCOc1ccccc1N1CCN(CC(O)CN2C(=O)N/C(=C\c3ccc(N(C)C)cc3)C2=O)CC1.Cl` (racemic), the Ki [1] is reported as 8700 nM.

`CCOc1ccccc1N1CCN(CC(O)CN2C(=O)N/C(=C\c3cccc(OC)c3OC)C2=O)CC1.Cl` (racemic) was tested, and the inhibition [2] was “Dose-dependent effect”, the pKb [2] was 7.53 and the Ki [1] was 72.1 nM.

`COc1ccccc1N1CCN(CC(O)CN2C(=O)N/C(=C\c3cccc(OC)c3OC)C2=O)CC1.Cl` (racemic) was tested, and the pA2 [3] was 7.55, the inhibition [2] was “Dose-dependent effect” and the Ki [1] was 70 nM.

With `COc1ccc(/C=C2\NC(=O)N(CC(O)CN3CCN(c4ccccc4)CC3)C2=O)cc1OC.Cl` (racemic) the Ki [1] was 197.6 nM.

In the case of `COc1ccc(/C=C2\NC(=O)N(CC(O)CN3CCN(c4ccccc4OC)CC3)C2=O)c(OC)c1.Cl` (racemic), the inhibition [2] is reported as “Dose-dependent effect”, the pKb [2] is reported as 8.95 and the Ki [1] is reported as 52.2 nM.

`COc1ccccc1N1CCN(CC(O)CN2C(=O)N/C(=C\c3ccc(N(C)C)cc3)C2=O)CC1.Cl` (racemic) showed a Ki [1] of 834.9 nM.

`CCOc1ccccc1N1CCN(CC(O)CN2C(=O)N/C(=C\c3ccc(Cl)cc3)C2=O)CC1.Cl` (racemic) was tested, and the inhibition [2] was “Dose-dependent effect”, the pKb [2] was 9.01 and the Ki [1] was 59.1 nM.

For `COc1ccccc1N1CCN(CC(O)CN2C(=O)N/C(=C\c3ccc(Cl)cc3)C2=O)CC1.Cl` (racemic), the inhibition [2] was “Dose-dependent effect”, the pKb [2] was 7.58 and the Ki [1] was 86.3 nM.

With `COc1ccc(/C=C2\NC(=O)N(CC(O)CN3CCN(c4ccccc4OC)CC3)C2=O)cc1OC.Cl` (racemic) the pA2 [3] was 7.56, the inhibition [2] was “Dose-dependent effect” and the Ki [1] was 44.5 nM.

Molecule `Cl.O=C1N/C(=C\c2ccc(Cl)cc2)C(=O)N1CC(O)CN1CCN(c2ccccc2)CC1` (racemic) has a Ki [1] of 3700 nM.

`COc1cccc(/C=C2\NC(=O)N(CC(O)CN3CCN(c4ccccc4)CC3)C2=O)c1OC.Cl` (racemic) was tested, and the Ki [1] was 318.8 nM.

Work on `CCOc1ccccc1N1CCN(CC(O)CN2C(=O)N/C(=C\c3ccc(OC)cc3OC)C2=O)CC1.Cl` (racemic) yielded a Ki [1] of 231 nM.

In the case of `CCOc1ccccc1N1CCN(CC(O)CN2C(=O)N/C(=C\c3ccccc3)C2=O)CC1.Cl` (racemic), the inhibition [2] is reported as “Dose-dependent effect”, the pKb [2] is reported as 7.66 and the Ki [1] is reported as 91.4 nM.
